The source made the active and inactive calls. The rule behind the calls is not given here.
Tests used:
[1] = target: T1, Aldo-keto reductase family 1 member C3 (Homo sapiens, UniProt P42330); assay: Inhibition of human recombinant AKR1C3 using S-tetralol as substrate assessed as reduction in NADP+-dependent S-tetralol oxidation preincubated for 10 mins followed by protein addition by fluorometric assay
T1 sequence (P42330 whole entry): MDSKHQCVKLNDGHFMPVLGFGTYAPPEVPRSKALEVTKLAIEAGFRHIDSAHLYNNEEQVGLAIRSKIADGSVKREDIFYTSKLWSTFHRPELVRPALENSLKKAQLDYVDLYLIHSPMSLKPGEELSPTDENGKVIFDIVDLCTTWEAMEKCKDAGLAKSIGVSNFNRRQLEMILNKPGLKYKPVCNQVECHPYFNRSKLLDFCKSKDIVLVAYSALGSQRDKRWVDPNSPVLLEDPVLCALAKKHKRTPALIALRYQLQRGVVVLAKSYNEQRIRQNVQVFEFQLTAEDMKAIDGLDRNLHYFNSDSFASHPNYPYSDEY

[2] = target: T2, Aldo-keto reductase family 1 member C2 (Homo sapiens, UniProt P52895); assay: Inhibition of human recombinant AKR1C2 using S-tetralol as substrate assessed as reduction in NADP+-dependent S-tetralol oxidation preincubated for 10 mins followed by protein addition by fluorometric assay
T2 sequence (P52895 whole entry): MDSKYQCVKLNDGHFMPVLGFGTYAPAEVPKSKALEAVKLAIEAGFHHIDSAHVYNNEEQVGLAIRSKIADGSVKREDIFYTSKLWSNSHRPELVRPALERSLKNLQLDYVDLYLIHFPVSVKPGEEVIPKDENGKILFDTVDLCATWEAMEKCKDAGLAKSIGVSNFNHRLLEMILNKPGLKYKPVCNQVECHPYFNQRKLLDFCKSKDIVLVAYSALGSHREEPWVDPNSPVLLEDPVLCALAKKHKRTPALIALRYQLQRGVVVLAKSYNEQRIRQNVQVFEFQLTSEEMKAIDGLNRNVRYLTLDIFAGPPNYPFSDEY

[3] = target: T3, Prostaglandin G/H synthase 2 (Homo sapiens, UniProt P35354); assay: Inhibition of COX2 (unknown origin) using arachidonic acid as substrate assessed as […] by measuring TMPD oxidation preincubated for 5 mins followed by substrate/TMPD addition measured for 5 mins by colorimetric assay
T3 sequence (P35354 whole entry): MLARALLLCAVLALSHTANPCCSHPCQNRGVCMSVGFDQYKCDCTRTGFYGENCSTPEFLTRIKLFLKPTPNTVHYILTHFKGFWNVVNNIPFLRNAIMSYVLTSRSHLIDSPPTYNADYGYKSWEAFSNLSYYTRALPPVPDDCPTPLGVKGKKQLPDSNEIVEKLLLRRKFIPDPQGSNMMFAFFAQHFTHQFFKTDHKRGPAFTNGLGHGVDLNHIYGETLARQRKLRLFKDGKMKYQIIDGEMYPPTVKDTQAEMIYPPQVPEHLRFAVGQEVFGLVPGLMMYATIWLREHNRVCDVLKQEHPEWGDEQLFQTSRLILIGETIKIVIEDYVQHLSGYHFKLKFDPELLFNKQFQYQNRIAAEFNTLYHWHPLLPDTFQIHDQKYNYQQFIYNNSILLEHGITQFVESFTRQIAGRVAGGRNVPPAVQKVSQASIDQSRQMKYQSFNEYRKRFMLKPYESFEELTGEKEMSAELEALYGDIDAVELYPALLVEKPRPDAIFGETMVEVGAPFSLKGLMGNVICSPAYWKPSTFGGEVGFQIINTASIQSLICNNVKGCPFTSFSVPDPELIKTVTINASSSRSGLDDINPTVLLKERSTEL

[4] = target: T4, Prostaglandin G/H synthase 1 (Ovis aries) (UniProt P05979); conditions: 100 uM
T4 sequence (whole entry): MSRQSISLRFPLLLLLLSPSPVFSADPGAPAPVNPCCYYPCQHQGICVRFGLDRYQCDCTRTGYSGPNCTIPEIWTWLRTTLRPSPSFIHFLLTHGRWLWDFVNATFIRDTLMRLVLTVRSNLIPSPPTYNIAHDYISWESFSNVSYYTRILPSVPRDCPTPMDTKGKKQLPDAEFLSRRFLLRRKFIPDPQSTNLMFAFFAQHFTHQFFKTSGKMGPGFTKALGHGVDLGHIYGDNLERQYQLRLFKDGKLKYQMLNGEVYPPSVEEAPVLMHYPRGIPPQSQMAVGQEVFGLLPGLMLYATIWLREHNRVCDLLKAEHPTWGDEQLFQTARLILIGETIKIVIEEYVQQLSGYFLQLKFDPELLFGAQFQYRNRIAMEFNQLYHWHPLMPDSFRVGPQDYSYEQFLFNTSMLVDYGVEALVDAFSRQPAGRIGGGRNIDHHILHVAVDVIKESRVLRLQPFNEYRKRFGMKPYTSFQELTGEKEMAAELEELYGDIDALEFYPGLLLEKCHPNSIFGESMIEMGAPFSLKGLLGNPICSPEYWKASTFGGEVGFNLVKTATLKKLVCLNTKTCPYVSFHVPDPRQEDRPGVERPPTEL

[5] = target: T5, Androgen receptor (Homo sapiens) (UniProt P10275); assay: Effect on 5alpha-DHT-induced activation of AR (unknown origin) expressed in human HeLa13 cells at 10 uM incubated for 20 hrs by luciferase reporter gene assay; format: cell-based
T5 sequence (whole entry): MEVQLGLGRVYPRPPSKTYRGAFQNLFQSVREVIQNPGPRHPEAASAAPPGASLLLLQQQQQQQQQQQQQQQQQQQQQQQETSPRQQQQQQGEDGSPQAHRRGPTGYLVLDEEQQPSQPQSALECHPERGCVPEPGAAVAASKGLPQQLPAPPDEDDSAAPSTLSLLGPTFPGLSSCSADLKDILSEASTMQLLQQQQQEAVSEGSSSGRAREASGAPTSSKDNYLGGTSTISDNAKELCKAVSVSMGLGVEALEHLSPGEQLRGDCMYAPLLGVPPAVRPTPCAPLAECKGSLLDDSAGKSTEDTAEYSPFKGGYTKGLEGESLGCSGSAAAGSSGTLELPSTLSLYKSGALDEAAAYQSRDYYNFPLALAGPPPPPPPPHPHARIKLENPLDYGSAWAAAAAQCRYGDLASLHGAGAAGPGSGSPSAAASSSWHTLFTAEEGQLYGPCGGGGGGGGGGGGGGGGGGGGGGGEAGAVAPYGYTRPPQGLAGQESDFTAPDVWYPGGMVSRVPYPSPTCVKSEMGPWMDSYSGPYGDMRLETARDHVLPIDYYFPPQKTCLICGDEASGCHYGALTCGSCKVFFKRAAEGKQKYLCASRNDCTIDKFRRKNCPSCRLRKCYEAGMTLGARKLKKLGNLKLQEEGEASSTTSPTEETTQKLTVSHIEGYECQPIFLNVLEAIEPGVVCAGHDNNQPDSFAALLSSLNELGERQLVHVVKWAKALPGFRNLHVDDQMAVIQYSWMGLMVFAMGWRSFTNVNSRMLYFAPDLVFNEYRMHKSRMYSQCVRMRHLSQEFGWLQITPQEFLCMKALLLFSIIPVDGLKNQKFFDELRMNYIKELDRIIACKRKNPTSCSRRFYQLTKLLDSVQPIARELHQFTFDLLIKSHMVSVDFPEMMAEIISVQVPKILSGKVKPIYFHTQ
Method in brief: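 HeLa13 cells stably carrying AR and an androgen-response-element luciferase reporter were grown 48 h in phenol-red-free medium with 5% charcoal-stripped FBS. They were plated for 6–7 h, then given fresh medium with 5α-DHT (1 nM in methods; increasing concentrations also tested) plus inhibitor. Luciferase was read after 20 h, as fold induction over untreated cells.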

[6] = target: T6, Prostaglandin G/H synthase 1 (Ovis aries, UniProt P05979); assay: Inhibition of COX1 in ram seminal vesicles using arachidonic acid as substrate assessed as reduction in […] by measuring TMPD oxidation preincubated for 5 mins followed by substrate/TMPD addition measured for 5 mins by colorimetric assay
T6 sequence (P05979 whole entry): T4 sequence (whole entry)

[7] = target: T7, Prostaglandin G/H synthase 2 (Homo sapiens) (UniProt P35354); assay: Inhibition of COX2 (unknown origin) using arachidonic acid as substrate assessed as reduction in […] by measuring TMPD oxidation at 10 uM preincubated for 5 mins followed by substrate/TMPD addition measured for 5 mins by colorimetric assay
T7 sequence (whole entry): T3 sequence (P35354 whole entry)

SMILES	IC50 [1] [nM]	IC50 [2] [nM]	also measured
CSc1ccc2cc([C@H](C)C(=O)O)ccc2c1	70	1350	
COc1ccc2cc([C@@H](C)C(=O)O)ccc2c1		2750	IC50 ([3]; read-out: IC50): > 25000 nM; inhibition [4]: < 20%
CC[C@@H](C(=O)O)c1ccc2cc(OC)ccc2c1			Activity [5]: inactive; IC50 [3]: Not Active
CC[C@H](C(=O)O)c1ccc2cc(OC)ccc2c1	120	1720	IC50 [6]: 1930 nM; IC50 [3]: Not Active
CCC(C(=O)O)c1ccc2cc(OC)ccc2c1 (racemic)	120	7600	inhibition [7]: inactive
CCc1ccc2cc(C(C)C(=O)O)ccc2c1 (racemic)	120	1900	
CCC(C(=O)NS(C)(=O)=O)c1ccc2cc(OC)ccc2c1 (racemic)	6000	34000	
CCOc1ccc2cc(C(C)C(=O)O)ccc2c1 (racemic)	100	2400	
CSc1ccc2cc(C(C)C(=O)O)ccc2c1 (racemic)	60	1500	
COc1ccc2cc([C@H](C)C(=O)O)ccc2c1 [NAPROXEN]			IC50 ([3]; read-out: IC50): 900 nM

Source: ChEMBL document CHEMBL4428055 (J Med Chem, 2016)
